Active and inactive are the calls of the source. The rule behind the calls is not given here.
How the values were obtained:
[1] = biological target: T1, Antigen-presenting glycoprotein CD1d (Mus musculus) (UniProt P11609+P11610); assay: Covalent binding affinity to mouse CD1d at 5 equivalent incubated in DBPS buffer without tween 20 for 3 hrs by MALDI-TOF analysis; format: protein assay
Outline: (§1)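 Samples of CD1d protein incubated with each ligand were analysed by MALDI-TOF mass spectrometry. The aim was to detect covalent conjugates formed between a CD1d cysteine and the ligand's α-fluorocarbonyl group.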

[2] = biological target: T1, Antigen-presenting glycoprotein CD1d (Mus musculus); assay: Binding affinity to CD1d in C57BL/6 mouse HMNC cells assessed as iNKT cells stimulation by measuring increase in IL-2 production at 25 nM incubated for 72 hrs by ELISA; format: cell-based
Outline: (§2)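 Primary murine hepatic mononuclear cells (HMNCs), which contain iNKT cells, were incubated with each glycolipid at 25 nM for 72 h. Cytokines released into the medium were quantified by ELISA, with α-GalCer as positive control.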

[3] = biological target: T1, Antigen-presenting glycoprotein CD1d (Mus musculus); assay: Covalent binding affinity to mouse CD1d at 10 equivalent incubated for 3 hrs by coomassie blue staining based SDS-PAGE analysis; format: protein assay
Outline: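 CD1d protein was incubated with each ligand under several reported or modified conditions. Samples were then denatured and resolved by SDS-PAGE. Gels were stained with Coomassie blue to look for covalent CD1d–ligand adduct bands alongside intact protein.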

[4] = biological target: T1, Antigen-presenting glycoprotein CD1d (Mus musculus); assay: Covalent binding affinity to mouse CD1d at 5 equivalent incubated in DBPS buffer with tween 20 for 3 hrs by MALDI-TOF analysis; format: protein assay; outline: as §1
[5] = biological target: T1, Antigen-presenting glycoprotein CD1d (Mus musculus); assay: Binding affinity to CD1d in C57BL/6 mouse HMNC cells assessed as iNKT cells stimulation by measuring increase in Th2-type cytokine, IL-4 production at 25 nM incubated for 72 hrs by ELISA; format: cell-based; outline: as §2
[6] = biological target: T1, Antigen-presenting glycoprotein CD1d (Mus musculus); assay: Binding affinity to CD1d in C57BL/6 mouse HMNC cells assessed as iNKT cells stimulation by measuring Th1-type cytokine, IFNgamma production at 25 nM incubated for 72 hrs by ELISA; format: cell-based; outline: as §2
[7] = biological target: T1, Antigen-presenting glycoprotein CD1d (Mus musculus); assay: Binding affinity to CD1d in C57BL/6 mouse HMNC cells assessed as iNKT cells stimulation by measuring increase in IL17 production at 25 nM incubated for 72 hrs by ELISA; format: cell-based; outline: as §2
[8] = biological target: T1, Antigen-presenting glycoprotein CD1d (Mus musculus); assay: Binding affinity to CD1d in C57BL/6 mouse HMNC cells assessed as iNKT cells stimulation by measuring increase in ratio of IL-4 to IFNgamma (IL-4/IFNgamma) level at 25 nM incubated for 72 hrs by ELISA; format: cell-based
[9] = biological target: T1, Antigen-presenting glycoprotein CD1d (Mus musculus); assay: Covalent binding affinity to mouse CD1d at 14.6 equivalent incubated in tris buffer with tween 20 at pH 7.5 to 8 for 16 hrs by MALDI-TOF MS analysis; format: protein assay; outline: as §1
[10] = biological target: T1, Antigen-presenting glycoprotein CD1d (Mus musculus); assay: Covalent binding affinity to mouse CD1d at 14.6 equivalent incubated in tris buffer without tween 20 at pH 7.5 to 8 for 16 hrs by MALDI-TOF MS analysis; format: protein assay; outline: as §1

SMILES | Activity [1] | Activity [2] | Activity [3] | Activity [4] | Activity [5] | Activity [6] | Activity [7] | Activity [8] | Activity [9] | Activity [10]
CCCCCCCCCCCCCC[C@@H](O)[C@@H](O)[C@H](CO[C@H]1O[C@H](CO)[C@H](O)[C@H](O)[C@H]1O)NC(=O)CCCCCCCCCCCCCCCCC(=O)CF | inactive | Active | inactive | inactive | Active | inactive | – | – | – | –
CCCCCCCCCCCCCCCCCCCCCCCCCC(=O)N[C@@H](CO[C@H]1O[C@H](CO)[C@H](O)[C@H](O)[C@H]1O)[C@H](O)[C@H](O)CCCCCCCCCCCCCC | – | Active | – | – | Active | – | Active | – | – | –
CCCCCCCCCCCCCCCCCCCCCCCC(=O)N[C@@H](CO[C@H]1O[C@H](CO)[C@H](O)[C@H](O)[C@H]1O)[C@H](O)[C@H](O)CCCCC | – | – | – | – | inactive | inactive | – | Active | – | –
CCCCCCCCCCCCCC[C@@H](O)[C@@H](O)[C@H](CO[C@H]1O[C@H](CO)[C@H](O)[C@H](O)[C@H]1O)NC(=O)CCCCCCCCCCCCCCCCCC(=O)CF | inactive | Active | inactive | inactive | Active | inactive | – | Active | – | –

The remaining lines, values ahead:

Activity [1] | Activity [2] | Activity [3] | Activity [4] | Activity [5] | Activity [6] | Activity [7] | Activity [8] | Activity [9] | Activity [10] | SMILES
inactive | Active | inactive | inactive | Active | inactive | Active | Active | – | – | CCCCCCCCCCCCCC[C@@H](O)[C@@H](O)[C@H](CO[C@H]1O[C@H](CO)[C@H](O)[C@H](O)[C@H]1O)NC(=O)CCCCCCCCCCCCCCCCCCCC(=O)CF
inactive | Active | inactive | inactive | Active | inactive | Active | Active | – | – | CCCCCCCCCCCCCC[C@@H](O)[C@@H](O)[C@H](CO[C@H]1O[C@H](CO)[C@H](O)[C@H](O)[C@H]1O)NC(=O)CCCCCCCCCCCCCCCCCCC(=O)CF
inactive | Active | inactive | inactive | Active | inactive | Active | Active | inactive | inactive | CCCCCCCCCCCCCC[C@@H](O)[C@@H](O)[C@H](CO[C@H]1O[C@H](CO)[C@H](O)[C@H](O)[C@H]1O)NC(=O)CCCCCCCCCCCCCCCCCCCCC(=O)CF
